Assay results published in ChEMBL document CHEMBL3877264, “Quinolidene-rhodanine conjugates: Facile synthesis and biological evaluation” (Eur J Med Chem, 2017).
Converted amounts (≈) assume the structure as drawn.

Tests used:
Type in all cases: functional
Aspergillus niger = experiment: Antifungal activity against Aspergillus niger NCIM 1196 by standard agar method
Summary of the method: (§1)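 MICs determined by standard agar method; DMSO as solvent control.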

[1] = system: Mycobacterium tuberculosis; experiment: Growth inhibition of Mycobacterium tuberculosis H37Ra ATCC 25177 at active stage measured after 8 days by XTT dye based two fold dilution method; details: H37Ra ATCC 25177, 192 h
Summary of the method: (§2)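 MTB H37Ra was grown in Dubos medium, then exposed in Mycobacterium pheli minimal medium (pH 6.6) to compounds dissolved in DMSO. The assay ended on day 8 (active) or day 12 (dormant). Viable cells were measured by XTT reduction menadione assay at 470 nm, blank-corrected, relative to vehicle control. Triplicates were expressed as mean ± SD. MIC came from dose-response curves.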

Pseudomonas fluorescens [2] = experiment: Growth inhibition of Pseudomonas fluorescens NCIM 2036 at 30 ug/ml measured after 8 hrs relative to control; details: NCIM 2036, 8 h, read-out: GI
Summary of the method: (§3)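 Bacteria grown in LB at 37 °C and 180 rpm to OD 1. Compounds added to wells, then 0.1% inoculum of 1 OD culture (620 nm). Growth read as OD at 620 nm after 8 h for gram-negative and after 12 h for gram-positive strains.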

Escherichia coli [3] = experiment: Growth inhibition of Escherichia coli NCIM 2688 at 3 ug/ml measured after 8 hrs relative to control; details: NCIM 2688, 8 h, read-out: GI; summary of the method: as §3
[4] = system: Mycobacterium tuberculosis; experiment: Growth inhibition of Mycobacterium bovis BCG ATCC 35743 at dormant stage at 3 ug/ml measured after 12 days by nitrate reductase dye based two fold dilution method relative to control; details: BCG str. ATCC 35743, 288 h, read-out: GI
Summary of the method: (§4)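 M. bovis BCG was grown in Dubos medium and assayed in Mycobacterium pheli minimal medium (pH 6.6), with compounds from DMSO stocks. Incubation lasted 8 days for active and 12 days for dormant cultures. Viability was read by nitrate reductase at 540 nm against cell-free blanks, with vehicle set as 100% growth. Primary screen was at 30, 10 and 3 µg/ml, in triplicate, mean ± SD. MIC was taken from dose-response curves.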

[5] = Antifungal activity against Cryptococcus neoformans NCIM 576 by standard agar method; summary of the method: as §1
[6] = system: Mycobacterium tuberculosis; experiment: Growth inhibition of Mycobacterium bovis BCG ATCC 35743 at dormant stage at 30 ug/ml measured after 12 days by nitrate reductase dye based two fold dilution method relative to control; details: BCG str. ATCC 35743, 288 h, read-out: GI; summary of the method: as §4
Escherichia coli [7] = experiment: Growth inhibition of Escherichia coli NCIM 2688 at 10 ug/ml measured after 8 hrs relative to control; details: NCIM 2688, 8 h, read-out: GI; summary of the method: as §3
Pseudomonas fluorescens [8] = experiment: Antibacterial activity against Pseudomonas fluorescens NCIM 2036 measured after 8 hrs; details: NCIM 2036, 8 h; summary of the method: as §3
Candida albicans = experiment: Antifungal activity against Candida albicans NCIM 3471 by standard agar method; summary of the method: as §1
Pseudomonas fluorescens [9] = experiment: Growth inhibition of Pseudomonas fluorescens NCIM 2036 at 3 ug/ml measured after 8 hrs relative to control; details: NCIM 2036, 8 h, read-out: GI; summary of the method: as §3
Staphylococcus aureus [10] = experiment: Growth inhibition of Staphylococcus aureus NCIM 2010 at 10 ug/ml measured after 12 hrs relative to control; details: NCIM 2010, 12 h, read-out: GI; summary of the method: as §3
Aspergillus flavus = experiment: Antifungal activity against Aspergillus flavus NCIM 539 by standard agar method; summary of the method: as §1
Escherichia coli [11] = experiment: Growth inhibition of Escherichia coli NCIM 2688 at 30 ug/ml measured after 8 hrs relative to control; details: NCIM 2688, 8 h, read-out: GI; summary of the method: as §3
Pseudomonas fluorescens [12] = experiment: Growth inhibition of Pseudomonas fluorescens NCIM 2036 at 10 ug/ml measured after 8 hrs relative to control; details: NCIM 2036, 8 h, read-out: GI; summary of the method: as §3
Bacillus subtilis [13] = experiment: Growth inhibition of Bacillus subtilis NCIM 2079 at 10 ug/ml measured after 12 hrs relative to control; details: NCIM 2079, 12 h, read-out: GI; summary of the method: as §3
[14] = system: Mycobacterium tuberculosis; experiment: Growth inhibition of Mycobacterium bovis BCG ATCC 35743 at dormant stage at 10 ug/ml measured after 12 days by nitrate reductase dye based two fold dilution method relative to control; details: BCG str. ATCC 35743, 288 h, read-out: GI; summary of the method: as §4
[15] = system: Mycobacterium tuberculosis; experiment: Growth inhibition of Mycobacterium bovis BCG ATCC 35743 at dormant stage measured after 12 days by nitrate reductase dye based two fold dilution method; details: BCG str. ATCC 35743, 288 h; summary of the method: as §4
Bacillus subtilis [16] = experiment: Antibacterial activity against Bacillus subtilis NCIM 2079 measured after 12 hrs; details: NCIM 2079, 12 h; summary of the method: as §3
[17] = Antifungal activity against Fusarium oxysporum NCIM 1332 by standard agar method; summary of the method: as §1
Escherichia coli [18] = experiment: Antibacterial activity against Escherichia coli NCIM 2688 measured after 8 hrs; details: NCIM 2688, 8 h; summary of the method: as §3
Bacillus subtilis [19] = experiment: Growth inhibition of Bacillus subtilis NCIM 2079 at 30 ug/ml measured after 12 hrs relative to control; details: NCIM 2079, 12 h, read-out: GI; summary of the method: as §3
Staphylococcus aureus [20] = experiment: Growth inhibition of Staphylococcus aureus NCIM 2010 at 3 ug/ml measured after 12 hrs relative to control; details: NCIM 2010, 12 h, read-out: GI; summary of the method: as §3
Staphylococcus aureus [21] = experiment: Growth inhibition of Staphylococcus aureus NCIM 2010 at 30 ug/ml measured after 12 hrs relative to control; details: NCIM 2010, 12 h, read-out: GI; summary of the method: as §3
Staphylococcus aureus [22] = experiment: Antibacterial activity against of Staphylococcus aureus NCIM 2010 measured after 12 hrs; details: NCIM 2010, 12 h; summary of the method: as §3
[23] = system: Mycobacterium tuberculosis; experiment: Growth inhibition of Mycobacterium bovis BCG ATCC 35743 at active stage measured after 8 days by nitrate reductase dye based two fold dilution method; details: BCG str. ATCC 35743, 192 h; summary of the method: as §4
[24] = system: Mycobacterium tuberculosis; experiment: Growth inhibition of Mycobacterium tuberculosis H37Ra ATCC 25177 at dormant stage measured after 12 days by XTT dye based two fold dilution method; details: H37Ra ATCC 25177, 288 h; summary of the method: as §2
Bacillus subtilis [25] = experiment: Growth inhibition of Bacillus subtilis NCIM 2079 at 3 ug/ml measured after 12 hrs relative to control; details: NCIM 2079, 12 h, read-out: GI; summary of the method: as §3

Structure (SMILES)	MIC (Aspergillus niger) [µg/mL]	IC50 [1] [µg/mL]	IC90 [1] [µg/mL]	inhibition of growth at 30 µg/mL (Pseudomonas fluorescens [2]) [%]	inhibition of growth at 3 µg/mL (Escherichia coli [3]) [%]	inhibition of growth at 3 µg/mL [4] [%]	MIC [5] [µg/mL]	inhibition of growth at 30 µg/mL [6] [%]	inhibition of growth at 10 µg/mL (Escherichia coli [7]) [%]	MIC (Pseudomonas fluorescens [8]) [µg/mL]	MIC (Candida albicans) [µg/mL]	inhibition of growth at 3 µg/mL (Pseudomonas fluorescens [9]) [%]	inhibition of growth at 10 µg/mL (Staphylococcus aureus [10]) [%]	MIC (Aspergillus flavus) [µg/mL]	inhibition of growth at 30 µg/mL (Escherichia coli [11]) [%]	inhibition of growth at 10 µg/mL (Pseudomonas fluorescens [12]) [%]	inhibition of growth at 10 µg/mL (Bacillus subtilis [13]) [%]	inhibition of growth at 10 µg/mL [14] [%]	IC50 [15] [µg/mL]	IC90 [15] [µg/mL]	also measured
Cc1ccc2cc(/C=C3\SC(=S)NC3=O)c(Cl)nc2c1	75 (≈ 234 µM)	> 30	> 30	12.2	13.8	11.4	50 (≈ 156 µM)	11.4	11.3	> 30	100 (≈ 312 µM)	-8.82	-4.88	50 (≈ 156 µM)	12.9	27.1	-4.08	15	> 30	> 30	MIC (Bacillus subtilis [16]): > 30 µg/mL; MIC [17]: 100 µg/mL (≈ 312 µM); MIC (Escherichia coli [18]): > 30 µg/mL; inhibition of growth at 30 µg/mL (Bacillus subtilis [19]): -9.15%; inhibition of growth at 3 µg/mL (Staphylococcus aureus [20]): -13.7%; inhibition of growth at 30 µg/mL (Staphylococcus aureus [21]): 6.45%; MIC (Staphylococcus aureus [22]): > 30 µg/mL; IC50 [23]: > 30 µg/mL; IC90 [23]: > 30 µg/mL; IC50 [24]: > 30 µg/mL; IC90 [24]: > 30 µg/mL; inhibition of growth at 3 µg/mL (Bacillus subtilis [25]): -2.83%
Cc1ccc2cc(/C=C3\SC(=S)N(CCC(=O)O)C3=O)c(Cl)nc2c1	150 (≈ 382 µM)	> 30	> 30	6.75	18.5	19.1	150 (≈ 382 µM)	-9.18	28.8	> 30	25 (≈ 63.6 µM)	5.88	-17.8	150 (≈ 382 µM)	10.3	17.1	-5.45	7.51	> 30	> 30	MIC (Bacillus subtilis [16]): > 30 µg/mL; MIC [17]: 100 µg/mL (≈ 255 µM); MIC (Escherichia coli [18]): > 30 µg/mL; inhibition of growth at 30 µg/mL (Bacillus subtilis [19]): -7.94%; inhibition of growth at 3 µg/mL (Staphylococcus aureus [20]): -6.25%; inhibition of growth at 30 µg/mL (Staphylococcus aureus [21]): -15%; MIC (Staphylococcus aureus [22]): > 30 µg/mL; IC50 [23]: > 30 µg/mL; IC90 [23]: > 30 µg/mL; IC50 [24]: > 30 µg/mL; IC90 [24]: > 30 µg/mL; inhibition of growth at 3 µg/mL (Bacillus subtilis [25]): -6.11%
O=C1NC(=S)S/C1=C\c1cc2ccccc2nc1Cl	100 (≈ 326 µM)	> 30	> 30	5.4	-40.6	-80.1	50 (≈ 163 µM)	-43.1	-14.7	> 30	150 (≈ 489 µM)	-17.5	-21.3	150 (≈ 489 µM)	-28.5	-9.65	0.915	-22.1	> 30	> 30	MIC (Bacillus subtilis [16]): > 30 µg/mL; MIC [17]: 100 µg/mL (≈ 326 µM); MIC (Escherichia coli [18]): > 30 µg/mL; inhibition of growth at 30 µg/mL (Bacillus subtilis [19]): 0.707%; inhibition of growth at 3 µg/mL (Staphylococcus aureus [20]): -15.7%; inhibition of growth at 30 µg/mL (Staphylococcus aureus [21]): -28.2%; MIC (Staphylococcus aureus [22]): > 30 µg/mL; IC50 [23]: > 30 µg/mL; IC90 [23]: > 30 µg/mL; IC50 [24]: > 30 µg/mL; IC90 [24]: > 30 µg/mL; inhibition of growth at 3 µg/mL (Bacillus subtilis [25]): 7.53%
